Assay results published in ChEMBL document CHEMBL1156993, “Benzyl prolinate derivatives as novel selective KCC2 blockers” (Bioorg Med Chem Lett, 2010).
In brackets after ≈: the same amount, converted by molar mass. Activity calls are given as the source filed them. The rule behind the calls is not given here.

Key:
[1] = target: T1, Solute carrier family 12 member 5 (Rattus norvegicus, UniProt Q63633); assay: Antagonist activity of rat KCC2 transporter expressed in human SK-Hep cells assessed as inhibition of N-ethylmaleimide-mediated Rb+ influx after 10 mins by atomic absorption spectroscopy; type: functional, cell-based
T1 sequence (Q63633 whole entry): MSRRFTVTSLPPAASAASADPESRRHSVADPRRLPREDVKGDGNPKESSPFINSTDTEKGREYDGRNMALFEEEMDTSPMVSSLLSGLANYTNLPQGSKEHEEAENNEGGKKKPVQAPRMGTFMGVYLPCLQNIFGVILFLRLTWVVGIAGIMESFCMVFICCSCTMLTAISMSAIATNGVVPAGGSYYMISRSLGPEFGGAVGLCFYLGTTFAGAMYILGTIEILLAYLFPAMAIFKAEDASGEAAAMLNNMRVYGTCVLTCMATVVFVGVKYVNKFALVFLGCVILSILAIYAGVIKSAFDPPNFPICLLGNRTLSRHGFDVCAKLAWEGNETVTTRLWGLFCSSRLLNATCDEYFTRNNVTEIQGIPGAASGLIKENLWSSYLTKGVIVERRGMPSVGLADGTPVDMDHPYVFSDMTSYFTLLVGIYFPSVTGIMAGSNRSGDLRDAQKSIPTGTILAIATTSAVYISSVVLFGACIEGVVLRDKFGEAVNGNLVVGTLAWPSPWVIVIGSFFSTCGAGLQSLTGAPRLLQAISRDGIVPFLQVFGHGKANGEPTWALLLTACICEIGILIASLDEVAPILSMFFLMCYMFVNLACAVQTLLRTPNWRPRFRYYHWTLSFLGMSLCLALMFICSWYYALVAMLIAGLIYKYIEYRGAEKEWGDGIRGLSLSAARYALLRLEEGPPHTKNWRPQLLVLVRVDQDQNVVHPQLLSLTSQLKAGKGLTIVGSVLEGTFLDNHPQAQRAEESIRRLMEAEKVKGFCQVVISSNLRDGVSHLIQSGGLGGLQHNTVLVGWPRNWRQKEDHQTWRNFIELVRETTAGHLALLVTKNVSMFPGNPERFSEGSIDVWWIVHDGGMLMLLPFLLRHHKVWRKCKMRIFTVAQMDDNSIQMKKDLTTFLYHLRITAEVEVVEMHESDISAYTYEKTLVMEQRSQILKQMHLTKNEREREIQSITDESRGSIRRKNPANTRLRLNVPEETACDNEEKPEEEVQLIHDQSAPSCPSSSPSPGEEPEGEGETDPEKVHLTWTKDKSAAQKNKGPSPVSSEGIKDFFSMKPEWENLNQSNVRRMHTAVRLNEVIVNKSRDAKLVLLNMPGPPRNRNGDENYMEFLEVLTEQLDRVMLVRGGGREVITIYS
Summary of the method: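 Rat KCC2 stably expressed in a selected clone. The co-transporter is activated with N-ethylmaleimide in the presence of the test compound, and Rb+ influx is started by adding 5 mM RbCl to the extracellular medium. Influx is stopped after 10 min by repeated washes. Intracellular Rb+ is measured by atomic absorption spectroscopy, and IC50 is reported.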

[2] = Antagonist activity to dog NKCC1 transporter expressed in MDCK cells assessed as inhibition of Cl- free medium-stimulated Rb+ influx at 100 uM after 45 mins by atomic absorption spectroscopy; type: functional, Canis lupus familiaris; details: for inhibition at 100 µM: Canis lupus familiaris, MDCK, 0.75 h
Summary of the method: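 MDCK cells express endogenous canine NKCC1. NKCC1 is activated by incubating the cells for 2 h in Cl−-free medium. Rb+ influx is then stimulated for 45 min by adding 20 mM RbCl to the extracellular solution. Intracellular Rb+ is quantified by atomic absorption spectroscopy, and results are given as percent inhibition.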

[3] = Intrinsic clearance in rat hepatocytes assessed per 10^6 cells
[4] = Intrinsic clearance in rat microsomes assessed per mg of protein; type: ADME, Microsome
[5] = Aqueous solubility in PBS buffer at pH 7.4; type: physicochemical
[6] = Oral bioavailability in Wistar rat at 6 mg/kg; type: ADME, organism-based; details: in vivo
Summary of the method: (§1)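 Male Wistar rats are dosed at 1 mg/kg iv for half-life and clearance, and at 6 mg/kg po for AUC, Cmax and oral bioavailability.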

[7] = Cmax in Wistar rat at 6 mg/kg, po; type: ADME, organism-based; parameters: dose 6 mg/kg, route oral; details: in vivo; summary of the method: as §1
[8] = AUC in Wistar rat at 6 mg/kg, po; type: ADME, organism-based; parameters: dose 6 mg/kg, route oral; details: plasma; summary of the method: as §1
[9] = Half life in Wistar rat at 1 mg/kg, iv; type: ADME, organism-based; parameters: dose 1 mg/kg, route intravenous; details: in vivo; summary of the method: as §1
[10] = Clearance in Wistar rat at 1 mg/kg, iv; type: ADME, organism-based; parameters: dose 1 mg/kg, route intravenous; details: in vivo; summary of the method: as §1
Mus musculus [11] = assay: Anticonvulsant activity in audiogenic mouse epilepsy model assessed as inhibition of sound-induced tonic convulsion phase of seizure up to 75 mg/kg, ip pretreated 5 mins before acoustic stimulation; type: functional, organism-based; parameters: dose 75 mg/kg
Summary of the method: (§2)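 Mice are pre-selected as responders in a first acoustic challenge (85 dB, 30 s). Wild running, clonic and tonic phases are scored. The next day, compound is given ip 5 min before the same stimulus. The proportion of mice protected against each of the three phases is calculated per group, with N = 10 per dose.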

Mus musculus [12] = assay: Anticonvulsant activity in audiogenic mouse epilepsy model assessed as inhibition of sound-induced clonic phase of seizure up to 75 mg/kg, ip pretreated 5 mins before acoustic stimulation; type: functional, organism-based; parameters: dose 75 mg/kg; summary of the method: as §2
Mus musculus [13] = assay: Anticonvulsant activity in audiogenic mouse epilepsy model assessed as inhibition of sound-induced wild running phase of seizure up to 75 mg/kg, ip pretreated 5 mins before acoustic stimulation; type: functional, organism-based; parameters: dose 75 mg/kg; summary of the method: as §2

CC(=O)N1CCCC1(Cc1ccccc1)C(=O)OCc1ccc(C)cc1 (centres undefined)
IC50 [1]: 790 nM

COC(=O)C1(Cc2ccccc2)CCCN1C(C)=O (centres undefined)
IC50 [1]: > 100000 nM

O=C(c1ccccc1)N1CCCC1(Cc1ccccc1)C(=O)OCc1ccccc1 (centres undefined)
IC50 [1]: 4000 nM

CC(=O)N1CCCC1(Cc1ccc(S(C)(=O)=O)cc1)C(=O)OCc1ccccc1 (single isomer, unassigned; (-))
IC50 [1]: 40000 nM

CCNC(=O)N1CCCC1(Cc1ccccc1)C(=O)OCc1ccccc1 (centres undefined)
IC50 [1]: 2000 nM

CC(=O)N1CCCC1(Cc1ccccc1)C(=O)OCc1ccccc1 (single isomer, unassigned; (+))
IC50 [1]: 320 nM
inhibition (INH) [2]: 14%

CCC1(C(=O)OCc2ccccc2)CCCN1C(C)=O (centres undefined)
IC50 [1]: 80000 nM

O=C(C1CC1)N1CCCC1(Cc1ccccc1)C(=O)OCc1ccccc1 (centres undefined)
IC50 [1]: 320 nM

CC(=O)N1CCCC1(Cc1ccccc1)C(=O)OCc1ccccc1Cl (centres undefined)
IC50 [1]: 6000 nM

CC(=O)N1CCCC1(Cc1ccc(C(F)(F)F)cc1)C(=O)OCc1ccccc1 (centres undefined)
hepatocyte CLint [3]: 20 µL/min/1e6 cells
microsomal CLint [4]: 128 µL/min/mg
IC50 [1]: 630 nM
inhibition at 100 µM [2]: 53%
solubility [5]: 2 µg/mL (≈ 4.93 µM)

CC(=O)N1CCCC1(Cc1ccccc1)C(=O)OCc1ccncc1 (centres undefined)
IC50 [1]: > 100000 nM

COc1ccc(CC2(C(=O)OCc3ccccc3)CCCN2C(C)=O)cc1C(F)(F)F (centres undefined)
IC50 [1]: 50 nM

CC(=O)N1CCCC1(Cc1ccccc1)C(=O)OCc1ccc(C(F)(F)F)cc1 (centres undefined)
IC50 [1]: 5000 nM

CCN1CCCC1(Cc1ccccc1)C(=O)OCc1ccccc1 (centres undefined)
IC50 [1]: > 100000 nM

CC(=O)N1CCCC1(CCc1ccccc1)C(=O)OCc1ccccc1 (centres undefined)
IC50 [1]: 8000 nM

CS(=O)(=O)N1CCCC1(Cc1ccccc1)C(=O)OCc1ccccc1 (centres undefined)
hepatocyte CLint [3]: 23 µL/min/1e6 cells
microsomal CLint [4]: 400 µL/min/mg
IC50 [1]: 1600 nM
inhibition at 100 µM [2]: < 20%
solubility [5]: 1 µg/mL (≈ 2.68 µM)

CC(=O)N1CCCC1(Cc1ccccc1)C(=O)OC(C)c1ccccc1 (centres undefined)
IC50 [1]: 4000 nM

CC(=O)N1CCCC1(Cc1ccccc1)C(=O)OCc1ccccc1 (racemic)
bioavailability [6]: 0.5%
Cmax [7]: 11.9 ng/mL
hepatocyte CLint [3]: 28 µL/min/1e6 cells
AUC [8]: 8.6 ng·h/mL
microsomal CLint [4]: 385 µL/min/mg
IC50 [1]: 790 nM
half-life [9]: 144 min
clearance [10]: 61 mL/min/kg
inhibition (INH) [2]: 44%
solubility [5]: 2 µg/mL (≈ 5.93 µM)

CC(=O)N1CCCC1(Cc1ccc(S(C)(=O)=O)cc1)C(=O)OCc1ccccc1 (stereo in doubt; 13)
Activity (Mus musculus [11]): inactive
Activity (Mus musculus [12]): inactive
Activity (Mus musculus [13]): inactive

CC(=O)N1CCCC1(Cc1ccccc1)C(=O)OCc1cccc(Cl)c1 (centres undefined)
IC50 [1]: 2500 nM

CC(=O)N1CCCC1(Cc1ccccc1)C(=O)OCc1ccccc1 (single isomer, unassigned; (-))
CL [4]: 392 µL/min/mg
IC50 [1]: 50000 nM

CC(=O)N1CCCC1(Cc1ccccc1)C(=O)OCc1ccc(Cl)cc1 (centres undefined)
IC50 [1]: 1300 nM

COc1ccc(CC2(C(=O)OCc3ccccc3)CCCN2C(C)=O)cc1 (centres undefined)
hepatocyte CLint [3]: 23 µL/min/1e6 cells
microsomal CLint [4]: 333 µL/min/mg
IC50 [1]: 400 nM
inhibition at 100 µM [2]: 59%
solubility [5]: 10 µg/mL (≈ 27.2 µM)

O=C(OCc1ccccc1)C1(Cc2ccccc2)CCCN1 (centres undefined)
IC50 [1]: > 100000 nM
